Values after ≈ are worked out from the molar mass of the structure shown. Active and inactive are the calls of the source. The rule behind the calls is not given here.
Legend:
Candida albicans [1] = assay: Antifungal activity against Candida albicans ATCC 10231 after 24 hrs by two fold serial dilution method; format: functional; conditions: ATCC 10231, 24 h
Procedure, shortened: (§1)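 Candida grown on Sabouraud dextrose agar at 35 °C for 24 h, adjusted to ~5×10^3 CFU/mL. Two-fold dilutions from 100 to 0.78 μg/mL in Sabouraud dextrose broth, incubated at 35 °C for 24 h. MIC is the lowest concentration inhibiting growth by eye and by OD600. CLSI-based with minor modifications.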

Candida albicans [2] = assay: Antifungal activity against drug resistant Candida albicans DF2672R after 24 hrs by two fold serial dilution method; format: functional; procedure, shortened: as §1
[3] = Dissociation constant, pKa of compound; format: physicochemical
Bacillus cereus = assay: Antibacterial activity against Bacillus cereus ATCC11778 by two fold serial dilution method; format: functional
Procedure, shortened: (§2)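 Broth microdilution (CLSI, minor modifications) in Sabouraud dextrose, Mueller−Hinton or RPMI 1640 broth; two-fold serial dilutions of compound from stock to final 100 to 0.78 μg/mL. MIC taken as lowest concentration giving no visible growth.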

Klebsiella pneumoniae = assay: Antibacterial activity against Klebsiella pneumoniae DM4299 by two fold serial dilution method; format: functional; procedure, shortened: as §2
Pseudomonas aeruginosa = assay: Antibacterial activity against Pseudomonas aeruginosa DM23155 by two fold serial dilution method; format: functional; procedure, shortened: as §2
Candida albicans [4] = assay: Antifungal activity against Candida albicans DF1976R after 24 hrs by two fold serial dilution method; format: functional; procedure, shortened: as §1
Candida albicans [5] = assay: Antifungal activity against Candida albicans ATCC90028 after 24 hrs by two fold serial dilution method; format: functional; conditions: ATCC90028, 24 h; procedure, shortened: as §1
Candida albicans [6] = assay: Antifungal activity against Candida albicans ATCC24433 after 24 hrs by two fold serial dilution method; format: functional; conditions: ATCC24433, 24 h; procedure, shortened: as §1
Candida albicans [7] = assay: Antifungal activity against Candida albicans ATCC11651 after 24 hrs by two fold serial dilution method; format: functional; conditions: ATCC11651, 24 h; procedure, shortened: as §1
Fusarium solani [8] = assay: Antifungal activity against Fusarium solani 52628 after 48 hrs by two fold serial dilution method; format: functional; conditions: Fusarium solani, 52628, 48 h
Procedure, shortened: (§3)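 Moulds grown on potato dextrose agar, 30 °C, 4 days; inoculum adjusted to about 5×10^3 CFU/mL. Two-fold serial dilutions in RPMI-1640 broth, 100 to 0.78 μg/mL final, mixed with equal volume of cell suspension; incubated 30 °C, 48 h. MIC = lowest concentration inhibiting growth, judged visually and by OD530.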

Fusarium solani [9] = assay: Antifungal activity against Fusarium solani 62877 after 48 hrs by two fold serial dilution method; format: functional; conditions: Fusarium solani, 62877, 48 h; procedure, shortened: as §3
Fusarium solani [10] = assay: Antifungal activity against Fusarium solani MYA3636 after 48 hrs by two fold serial dilution method; format: functional; conditions: MYA3636, 48 h; procedure, shortened: as §3
Aspergillus flavus [11] = assay: Antifungal activity against Aspergillus flavus TCC 204304 after 48 hrs by two fold serial dilution method; format: functional; conditions: TCC 204304, 48 h; procedure, shortened: as §3
Aspergillus flavus [12] = assay: Antifungal activity against Aspergillus flavus TCC MYA3631 after 48 hrs by two fold serial dilution method; format: functional; conditions: TCC MYA3631, 48 h; procedure, shortened: as §3
Aspergillus fumigatus [13] = assay: Antifungal activity against Aspergillus fumigatus TCC MYA3626 after 48 hrs by two fold serial dilution method; format: functional; conditions: TCC MYA3626, 48 h; procedure, shortened: as §3
Aspergillus fumigatus [14] = assay: Antifungal activity against Aspergillus fumigatus TCC 90906 after 48 hrs by two fold serial dilution method; format: functional; conditions: TCC 90906, 48 h; procedure, shortened: as §3
Candida albicans [15] = assay: Synergistic antifungal activity against drug resistant Candida albicans DF2672R after 24 hrs in presence of itraconazole by checkerboard assay; format: functional
Procedure, shortened: (§4)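 Checkerboard combination of each compound with a second antifungal, following a previously reported procedure. FIC = MIC of A in combination/MIC of A alone + MIC of B in combination/MIC of B alone.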

Candida albicans [16] = assay: Synergistic antifungal activity against drug resistant Candida albicans DF2672R after 24 hrs in presence of terbinafine by checkerboard assay; format: functional; procedure, shortened: as §4
Candida albicans [17] = assay: Synergistic antifungal activity against drug resistant Candida albicans DF2672R after 24 hrs in presence of posaconazole by checkerboard assay; format: functional; procedure, shortened: as §4
Candida albicans [18] = assay: Synergistic antifungal activity against drug resistant Candida albicans DF2672R after 24 hrs in presence of natamycin by checkerboard assay; format: functional; procedure, shortened: as §4
Candida albicans [19] = assay: Synergistic antifungal activity against drug resistant Candida albicans DF2672R after 24 hrs in presence of amphotericin B by checkerboard assay; format: functional; procedure, shortened: as §4
Candida albicans [20] = assay: Fungicidal activity against drug resistant Candida albicans DF2672R at 1 time MIC after 24 hrs by time kill assay; format: functional
Procedure, shortened: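 Cells at 10^5–10^6 CFU/mL exposed to 1×, 2×, 4× or 8× MIC at 35 °C. Samples taken at 0.5, 1, 2, 4, 8 and 24 h, serially diluted in PBS and plated on SDA. CFU counted after 24 h at 35 °C; biological replicates.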

Fusarium oxysporum [21] = assay: Antifungal activity against Fusarium oxysporum MYA3461 after 48 hrs by two fold serial dilution method; format: functional; conditions: MYA3461, 48 h; procedure, shortened: as §3
Fusarium oxysporum [22] = assay: Antifungal activity against Fusarium oxysporum 64530 after 48 hrs by two fold serial dilution method; format: functional; conditions: Fusarium oxysporum, 64530, 48 h; procedure, shortened: as §3
[23] = Cytotoxicity against human corneal fibroblasts assessed as reduction in cell viability after 4 hrs by LDH assay; format: cell-based; conditions: Corneal fibroblast
Procedure, shortened: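 LDH release assay on human corneal fibroblasts seeded at 10000 cells per well, exposed to a range of compound concentrations up to 100 μM. 1% Triton X-100 served as positive control and 0.5% DMSO as negative control; biological replicates.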

[24] = Selectivity index, ratio of IC50 for human corneal fibroblasts to MIC for drug resistant Candida albicans DF2672R
Lipid bilayer = assay: Induction of membrane permiablization in calcein loaded DOPC/DOPE/PI large unilamellar vesicles assessed as calcein leakage at 1:8 compound to lipid ratio after 1 to 2 hrs by […] fluorescence assay relative to control
Procedure, shortened: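 LUVs (DOPC/DOPE/PI 2:1:1 with 15 wt % ergosterol, about 100 nm) made by film hydration and extrusion, loaded with 80 mM calcein in HEPES buffer pH 7.4. Free dye removed by G-50 column. Compound added in 0.5% DMF at 50 μM final phospholipid. Emission read at 520 nm (excitation 490 nm); leakage normalized to 1% Triton X-100.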

Candida albicans [25] = assay: Antifungal activity against drug resistant Candida albicans DF2672R infected C57BL6 mouse cornea at 0.2% administered topically for every 20 mins during the first hour and every 1 hr during the next 6 hrs by serial dilution method; format: functional
Procedure, shortened: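 C57BL6 mice aged 7–8 weeks (19–23 g), immunosuppressed with cyclophosphamide 100 mg/kg ip at 4 days and 1 day before infection and on day 1 after. Left cornea scratched under xylazine/ketamine, then 20 μL of ~5×10^7 CFU/mL yeast in PBS applied. Treatment started 1 day later; PBS served as control; four mice per group. Corneal fungal load counted by serial dilution plating on SDA.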

Candida albicans [26] = assay: Potency index, ratio of natamycin concentration to compound concentration for antifungal activity against drug resistant Candida albicans DF2672R infected C57BL6 mouse; format: functional
Staphylococcus aureus [27] = assay: Antibacterial activity against methicillin resistant Staphylococcus aureus DM21455 by two fold serial dilution method; format: functional
Procedure, shortened: (§5)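 Broth microdilution per CLSI guidelines with minor modifications, run in Mueller−Hinton broth; MIC is the lowest concentration giving no visible growth.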

Staphylococcus aureus [28] = assay: Antibacterial activity against methicillin resistant Staphylococcus aureus DM9808R by two fold serial dilution method; format: functional; procedure, shortened: as §5

Work on COc1c(OCC(O)CNC(=N)N)cc2oc3cc(OCC(O)CNC(=N)N)c(CC=C(C)C)c(O)c3c(=O)c2c1CC=C(C)C (configuration not stated) yielded an MIC (Candida albicans [1]) of 0.78 µg/mL (≈ 1.22 µM), an MIC (Candida albicans [2]) of 0.78 µg/mL (≈ 1.22 µM) and a pKa [3] of 12.5. The MIC (Bacillus cereus) was 1.56 to 3.13 µg/mL (≈ 2.43 to 4.88 µM), the MIC (Klebsiella pneumoniae) was 25 to 50 µg/mL (≈ 39 to 78 µM) and the MIC (Pseudomonas aeruginosa) was 25 to 50 µg/mL (≈ 39 to 78 µM). For the same compound, the MIC (Candida albicans [4]) was 0.78 µg/mL (≈ 1.22 µM), the MIC (Candida albicans [5]) was 0.78 µg/mL (≈ 1.22 µM) and the MIC (Candida albicans [6]) was 0.78 µg/mL (≈ 1.22 µM). For the same compound, the MIC (Candida albicans [7]) was 0.78 µg/mL (≈ 1.22 µM), the MIC (Fusarium solani [8]) was 3.13 µg/mL (≈ 4.88 µM) and the MIC (Fusarium solani [9]) was 3.13 µg/mL (≈ 4.88 µM). For the same compound, the MIC (Fusarium solani [10]) was 3.13 µg/mL (≈ 4.88 µM), the MIC (Aspergillus flavus [11]) was 6.25 µg/mL (≈ 9.75 µM) and the MIC (Aspergillus flavus [12]) was 6.25 µg/mL (≈ 9.75 µM). The MIC (Aspergillus fumigatus [13]) was 6.25 µg/mL (≈ 9.75 µM), the MIC (Aspergillus fumigatus [14]) was 6.25 µg/mL (≈ 9.75 µM) and the “fractional inhibitory concentration index (FICI)” value (Candida albicans [15]) was 1.28. The “fractional inhibitory concentration index (FICI)” value (Candida albicans [16]) was 0.44, the “fractional inhibitory concentration index (FICI)” value (Candida albicans [17]) was 1.06 and the “fractional inhibitory concentration index (FICI)” value (Candida albicans [18]) was 1.08. For the same compound, the “fractional inhibitory concentration index (FICI)” value (Candida albicans [19]) was 1.28, the Activity (Candida albicans [20]) was “Active” and the MIC (Fusarium oxysporum [21]) was 1.56 µg/mL (≈ 2.43 µM). The MIC (Fusarium oxysporum [22]) was 3.13 µg/mL (≈ 4.88 µM), the IC50 [23] was greater than 100 µM and the “Selectivity Index” value [24] was 41 - 82. The Activity (Lipid bilayer) was 43.8%, the Activity (Candida albicans [25]) was 92.8% and the Ratio (Candida albicans [26]) was 25. For the same compound, the MIC (Staphylococcus aureus [27]) was 1.56 to 3.13 µg/mL (≈ 2.43 to 4.88 µM) and the MIC (Staphylococcus aureus [28]) was 1.56 to 3.13 µg/mL (≈ 2.43 to 4.88 µM).
